For test [1], the species on record is Homo sapiens. Nature of the test: Inhibition of full length His-tagged HSP90/GST-tagged Cdc37 (unknown origin) interaction at 100 uM after 1 hr by HTRF assay relative to control. Summed up: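 HTRF assay using His-tagged full-length Hsp90 and GST-tagged Cdc37 M, each 250 nM final, in PBS with an extra 400 mM KF, pH 7.4. Compound incubated 1 h at 37 °C. Anti-GST-Cryptate and anti-6His-XL665 then added, 0.5 h at 37 °C. Ex 320 nm; ratio = (665/620 nm) × 10000. No-compound negative control and reagent-only blank.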
(In general: TR-FRET usually uses a lanthanide donor and a delayed reading to cut background.)

Test [2] can be described thus: Inhibition of full length His-tagged HSP90/GST-tagged Cdc37 (unknown origin) interaction after 1 hr by HTRF assay. Set-up: species or system Homo sapiens. Put shortly: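 Final 250 nM each of His-Hsp90 (full length) and GST-Cdc37 M in PBS with extra 400 mM KF, pH 7.4. Compound added (300 μM to 1.23 μM, three-fold steps), 1 h at 37 °C. Anti-GST-cryptate and anti-6His-XL665 added, 0.5 h at 37 °C. TR-FRET read at ex 320 nm, em 665/620 nm, ratio ×10000. No-compound and reagent-only controls included.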

Test [3] relates to MCF7. The test can be described thus: Antiproliferative activity against human MCF7 cells after 72 hrs by MTT assay. The class given is functional, cell-based. To be noted: MCF7, 72 h. Summed up: (§1)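 Cells seeded at 10000/well and left 24 h, then exposed to compounds in DMSO (200 μM down to 0.823 μM, three-fold steps) for 72 h at 37 °C. Viability was read by MTT (5 mg/mL in PBS) with formazan dissolved in DMSO, OD at 490 nm. IC50 was taken from parallel experiments as mean ± SD. Media: MCF-7 in MEM, SKBR-3 in RPMI-1640, A549 in F12K, each with 10% FCS.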

Test [4] relates to SK-BR-3. Nature of the test: Antiproliferative activity against human SKBR3 cells after 72 hrs by MTT assay. The class given is functional, cell-based. The following applies: SK-BR-3, 72 h. Put shortly:
as §1
On the technique in general: Formazan colour is commonly taken as a measure of viable cells.

Test [5] has as its system A549. The test can be described thus: Antiproliferative activity against human A549 cells after 72 hrs by MTT assay. Format: functional, cell-based. To be noted: A549, 72 h. Put shortly:
as §1

The source of these data is ChEMBL document CHEMBL4138078, “Structure-based virtual screening and optimization of modulators targeting Hsp90-Cdc37 interaction” (Eur J Med Chem, 2017).

The source made the active and inactive calls. No cut-off for these calls is given here. Where only a bound is given, the exact number is not on record here.

For orientation: inhibition means how much of the control response was suppressed. For `CCOC(=O)c1cccc(NC(=O)CSc2nnc(-c3ccc(O)cc3)n2Cc2ccccc2)c1`, in test [1], the inhibition amounted to 14.1%. Turning to `Cc1cc(NS(=O)(=O)c2ccc(NC(=O)c3ccc(C(=O)Nc4ccc(S(=O)(=O)Nc5cc(C)on5)cc4)cc3)cc2)no1`, the inhibition result in test [1] was “inactive”. On the same count and under the same terms, for `O=C(CCC(=O)Nc1ccc(S(=O)(=O)Nc2ccccn2)cc1)Nc1ccc(S(=O)(=O)Nc2ccccn2)cc1` the value was less than 10%. What is called IC50 is the concentration that gives 50% inhibition. A higher IC50 goes with weaker potency in that assay. Take `O[C@H](COc1ccc(OC[C@H](O)CN2CCN(c3cccc(Cl)c3)CC2)cc1)CN1CCN(c2cccc(Cl)c2)CC1`: the inhibition in test [1] was 47.6%. Also, the IC50 in test [2] is 128 µM; in test [3] it was 89.2 µM; in test [4], more than 100 µM; in test [5] it was more than 100 µM. On to `Cc1ccnc(NS(=O)(=O)c2ccc(NC(=O)c3cccc(C(=O)Nc4ccc(S(=O)(=O)Nc5nccc(C)n5)cc4)c3)cc2)n1`, for which the inhibition in test [1] is less than 10%. The same measure, in the same setting: for `Cc1cc(NS(=O)(=O)c2ccc(NC(=O)CC(=O)Nc3ccc(S(=O)(=O)Nc4cc(C)on4)cc3)cc2)no1` the value was 65.6 to 66%. On to `COc1ccc(CCNc2cc(N3CCN(CCO)CC3)ccc2[N+](=O)[O-])cc1OC`, for which the inhibition in test [1] was 30.7%. Further, the IC50 in test [2] was 296 µM; in test [3], more than 100 µM; in test [4], 84.6 µM; in test [5] it was more than 100 µM.

In turn, `Cc1noc(NS(=O)(=O)c2ccc(NC(=O)CC(=O)Nc3ccc(S(=O)(=O)Nc4onc(C)c4C)cc3)cc2)c1C` showed an inhibition in test [1] of less than 10%. Still for that read-out and setting: for `COC(=O)c1cc(NCc2cc(Cl)c(OCC(N)=O)c(OC)c2)ccc1N1CCOCC1` the value was less than 10%; for `CC(=O)Nc1ccc(C(=O)OCCOC(=O)C2=C(C)NC(C)=C(C(=O)OCCNC(=O)c3ccccc3O)[C@H]2c2cccc([N+](=O)[O-])c2)cc1`, less than 10%. On the same count and under the same terms, the figure for `COc1ccc(-c2c(C)oc3cc(OCCN4CCN(CCO)CC4)ccc3c2=O)cc1OC` is less than 10%; for `Cn1c(SCC(=O)Nc2ccc3nc(SCC(=O)c4ccc(Cl)cc4)sc3c2)nnc1-c1ccc(N)cc1` it is less than 10%. Still for that read-out and setting: for `NC(=O)COc1ccc(/C=N/NC(=O)[C@H]2CCCN2S(=O)(=O)c2ccc(Cl)cc2)cc1` the value was less than 10%; for `CCOc1cc(CNc2ccc(N3CCOCC3)c(C(=O)OC)c2)cc(Cl)c1OCC(N)=O`, less than 10%. In test [1], `CCOC(=O)C1=C(CSc2nc3c(cc2C#N)CN(C)CC3)OC(N)=C(C#N)C1c1ccncc1` (stereo not given) came in with an inhibition of less than 10%. The same measure, in the same setting: the figure for `O=C(CCC(=O)Nc1ccc(S(=O)(=O)Nc2nccs2)cc1)Nc1ccc(S(=O)(=O)Nc2nccs2)cc1` is less than 10%; for `COc1ccc([C@H](CC(=O)O)NC(=O)CCc2c(C)c3ccc(O)cc3oc2=O)cc1OC` it is less than 10%; for `CCOC(=O)c1c(C)n(Cc2ccccc2)c2ccc(OC[C@H](O)CN3CCN(CCO)CC3)cc12` it is less than 10%.

In test [1], `CCOc1ccc(C(=O)C2=C(O)C(=O)N(CCOCCO)[C@@H]2c2cccc(OC)c2)cc1` came in with an inhibition of less than 10%. On the same count and under the same terms, the figure for `COc1ccc(S(=O)(=O)N(CC(=O)N/N=C/c2ccc(OCC(N)=O)cc2)c2ccccc2)cc1` is less than 10%; for `Cc1ccnc(NS(=O)(=O)c2ccc(NC(=O)CCC(=O)Nc3ccc(S(=O)(=O)Nc4nccc(C)n4)cc3)cc2)n1` it is less than 10%. On the same count and under the same terms, for `Cc1cc(NS(=O)(=O)c2ccc(NC(=O)CCCCC(=O)Nc3ccc(S(=O)(=O)Nc4cc(C)on4)cc3)cc2)no1` the value was 20.7%. Same read-out and setting: for `O=C(CCC(=O)Nc1ccc(S(=O)(=O)Nc2ccccc2)cc1)Nc1ccc(S(=O)(=O)Nc2ccccc2)cc1` the value was 49.6%. Molecule `NC(=O)C1CCN(C[C@H](O)COc2ccc(OC[C@@H](O)CN3CCC(C(N)=O)CC3)cc2)CC1` displayed an inhibition in test [1] of less than 10%. On the same count and under the same terms, the figure for `CS(=O)(=O)N(CC(=O)N/N=C/c1ccc(OCC(=O)Nc2ccc(F)cc2)cc1)c1ccc(Cl)c(Cl)c1` is less than 10%.

In test [1], `Cc1noc(NS(=O)(=O)c2ccc(NC(=O)CCC(=O)Nc3ccc(S(=O)(=O)Nc4onc(C)c4C)cc3)cc2)c1C` returned an inhibition of 48.7%.

As for `O=C(CCC(=O)Nc1ccc(S(=O)(=O)Nc2ncccn2)cc1)Nc1ccc(S(=O)(=O)Nc2ncccn2)cc1`, in test [1], the inhibition was less than 10%.

Consider `Cn1nccc1NS(=O)(=O)c1ccc(NC(=O)CC(=O)Nc2ccc(S(=O)(=O)Nc3ccnn3C)cc2)cc1`, for which the inhibition in test [1] came out at 50.9%.

As to `O=C1NCCCC[C@H]1N[C@@H]1CC(=O)N(c2ccc(N3C(=O)C[C@@H](N[C@@H]4CCCCNC4=O)C3=O)cc2)C1=O`, the inhibition in test [1] was less than 10%. On the same count and under the same terms, the figure for `C[C@H](O)c1ccc(-c2ccc(CNCCCSc3nnnn3-c3ccccc3)o2)cc1` is less than 10%; for `O=C(CC(=O)Nc1ccc(S(=O)(=O)Nc2ccccc2)cc1)Nc1ccc(S(=O)(=O)Nc2ccccc2)cc1` it is 30.4%; for `COc1cccc(C(c2c(N)nc(SCC(N)=O)[nH]c2=O)c2c(N)nc(SCC(N)=O)[nH]c2=O)c1` it is 14.3%. The same measure, in the same setting: for `COc1ccccc1N(CC(=O)N/N=C/c1ccc(OCC(=O)Nc2ccccc2Cl)cc1)S(=O)(=O)c1ccc(C)cc1` the value was 13.6%; for `COc1ccc(C(=O)Nc2ccccc2C(=O)NCCCCO)cc1OC`, 19.3%. Turning to `COc1cc(/C=C2\SC(=S)N(CCCCCCN3C(=O)/C(=C\c4ccc(O)c(OC)c4)SC3=S)C2=O)ccc1O`, in test [1], the inhibition was determined as 17%. The same measure, in the same setting: for `CC1=C(C(=O)OCCNC(=O)c2ccc(O)cc2)[C@@H](c2cccc([N+](=O)[O-])c2)C(C(=O)OCCNC(=O)c2ccccc2O)=C(C)N1` the value was less than 10%. On the same count and under the same terms, for `Cc1cc(NS(=O)(=O)c2ccc(NC(=O)CCC(=O)Nc3ccc(S(=O)(=O)Nc4cc(C)on4)cc3)cc2)no1` the value was 69.8 to 70%; for `COc1ccc(NS(=O)(=O)c2ccc(NC(=O)CCC(=O)Nc3ccc(S(=O)(=O)Nc4ccc(OC)nn4)cc3)cc2)nn1`, less than 10%.

The molecule `CCCOC(=O)c1ccc(Oc2c(C)oc3c(CN4CCN(CCO)CC4)c(O)ccc3c2=O)cc1` had an inhibition in test [1] of less than 10%. Same read-out and setting: the figure for `Cc1cc(C)c(NS(=O)(=O)c2ccc(NC(=O)CCCCC(=O)Nc3ccc(S(=O)(=O)Nc4c(C)cc(C)cc4C)cc3)cc2)c(C)c1` is 21.5%. On the same count and under the same terms, the figure for `CC/N=C1\S[C@H](CC(=O)Nc2cccc(NC(=O)C[C@@H]3S/C(=N/CC)N(CC)C3=O)c2)C(=O)C1CC` (stereo not given in full) is less than 10%; for `C=C1[C@@H](C(=O)Nc2ccc(NS(=O)(=O)c3ccc(C)cc3)cc2)[C@@H]1C(=O)Nc1ccc(NS(=O)(=O)c2ccc(C)cc2)cc1` it is less than 10%.
